Measurements: publication PMC3790647 (Clinical cancer research : an official journal of the …, 2013)

System: patients with advanced solid tumors
Test: Safety and tolerability, first-in-human dose escalation
Format: in vivo
Settings: for Total number of AEs at each dose level: treatment-related clinical AEs
In short: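 Open-label 3+3 escalation: oral once-daily dosing on days 1–5 every 14 days at 100, 200, 400, 600 and 800 mg, with 3–6 patients per level and 4 cycles. Adverse events were graded by NCI-CTC-AE v3.0 from first dose to 30 days after last dose. DLTs were assessed over the first 14 days. Evaluable patients had five consecutive doses plus safety evaluations over nine days.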

Compound: CN(C)Cc1ccc(S(=O)(=O)n2ccc(/C=C/C(=O)NO)c2)cc1 [resminostat]
- Dysgeusia, treatment-related, patients by maximum grade (100 mg (N=3), grade 1): 1
- Fatigue, treatment-related, patients by maximum grade (100 mg (N=3), grade 1): 1
- Total number of AEs at each dose level (100 mg (N=3)): 2
- Nausea, treatment-related, patients by maximum grade (200 mg (N=3), grade 1): 1
- ALT increase, treatment-related, patients by maximum grade (200 mg (N=3), grade 2): 1
- Total number of AEs at each dose level (200 mg (N=3)): 2
- Arrhythmia, treatment-related, patients by maximum grade (400 mg (N=3), grade 1): 1
- Thrombocytopenia, treatment-related, patients by maximum grade (400 mg (N=3), grade 1): 1
- Nausea, treatment-related, patients by maximum grade (400 mg (N=3), grade 2): 2
- Total number of AEs at each dose level (400 mg (N=3)): 4
- Anorexia, treatment-related, patients by maximum grade (600 mg (N=3), grade 1): 1
- Depression, treatment-related, patients by maximum grade (600 mg (N=3), grade 1): 1
- Diarrhea, treatment-related, patients by maximum grade (600 mg (N=3), grade 1): 1
- Dysgeusia, treatment-related, patients by maximum grade (600 mg (N=3), grade 1): 1
- Fatigue, treatment-related, patients by maximum grade (600 mg (N=3), grade 1): 1
- Nausea, treatment-related, patients by maximum grade (600 mg (N=3), grade 1): 3
- Vomiting, treatment-related, patients by maximum grade (600 mg (N=3), grade 1): 2
- Anemia, treatment-related, patients by maximum grade (600 mg (N=3), grade 2): 1
- Fatigue, treatment-related, patients by maximum grade (600 mg (N=3), grade 2): 1
- Anorexia, treatment-related, patients by maximum grade (800 mg (N=7), grade 1): 3
- Dysgeusia, treatment-related, patients by maximum grade (800 mg (N=7), grade 1): 1
- Electrocardiogram QT prolongation, treatment-related, patients by maximum grade (800 mg (N=7), grade 1): 1
- Epistaxis, treatment-related, patients by maximum grade (800 mg (N=7), grade 1): 1
- Fatigue, treatment-related, patients by maximum grade (800 mg (N=7), grade 1): 1
- Hypokalemia, treatment-related, patients by maximum grade (800 mg (N=7), grade 1): 1
- Nausea, treatment-related, patients by maximum grade (800 mg (N=7), grade 1): 4
- Vomiting, treatment-related, patients by maximum grade (800 mg (N=7), grade 1): 2
- Weight decrease, treatment-related, patients by maximum grade (800 mg (N=7), grade 1): 1
- AST increase, treatment-related, patients by maximum grade (800 mg (N=7), grade 2): 1
- Anorexia, treatment-related, patients by maximum grade (800 mg (N=7), grade 2): 1
- Diarrhea, treatment-related, patients by maximum grade (800 mg (N=7), grade 2): 1
- Dysgeusia, treatment-related, patients by maximum grade (800 mg (N=7), grade 2): 1
- Fatigue, treatment-related, patients by maximum grade (800 mg (N=7), grade 2): 3
- Nausea, treatment-related, patients by maximum grade (800 mg (N=7), grade 2): 2
- Vomiting, treatment-related, patients by maximum grade (800 mg (N=7), grade 2): 2
- Weight decrease, treatment-related, patients by maximum grade (800 mg (N=7), grade 2): 1
- ALT increase, treatment-related, patients by maximum grade (800 mg (N=7), grade 3): 1
- Fatigue, treatment-related, patients by maximum grade (800 mg (N=7), grade 3): 1
- Nausea, treatment-related, patients by maximum grade (800 mg (N=7), grade 3): 1
- Vomiting, treatment-related, patients by maximum grade (800 mg (N=7), grade 3): 1
- Evaluable patients sustaining a DLT (800 mg dose level, first cycle): 1 of 6
- AST abnormalities, share of all administered cycles (68 cycles): 21%
- Patients who omitted doses due to treatment-related AEs (N=19): 21%
- Patients who underwent dose reductions due to treatment-related AEs (N=19): 21%
- ALT increase, treatment-related, patients by maximum grade (Total (N=19), grade 1): 2
- AST increase, treatment-related, patients by maximum grade (Total (N=19), grade 1): 1
- Anemia, treatment-related, patients by maximum grade (Total (N=19), grade 1): 1
- Anorexia, treatment-related, patients by maximum grade (Total (N=19), grade 1): 4
- Arrhythmia, treatment-related, patients by maximum grade (Total (N=19), grade 1): 1
- Depression, treatment-related, patients by maximum grade (Total (N=19), grade 1): 1
- Diarrhea, treatment-related, patients by maximum grade (Total (N=19), grade 1): 1
- Dysgeusia, treatment-related, patients by maximum grade (Total (N=19), grade 1): 3
- Electrocardiogram QT prolongation, treatment-related, patients by maximum grade (Total (N=19), grade 1): 1
- Epistaxis, treatment-related, patients by maximum grade (Total (N=19), grade 1): 1
- Fatigue, treatment-related, patients by maximum grade (Total (N=19), grade 1): 3
- Hypokalemia, treatment-related, patients by maximum grade (Total (N=19), grade 1): 1
- Nausea, treatment-related, patients by maximum grade (Total (N=19), grade 1): 8
- Thrombocytopenia, treatment-related, patients by maximum grade (Total (N=19), grade 1): 1
- Vomiting, treatment-related, patients by maximum grade (Total (N=19), grade 1): 4
- Weight decrease, treatment-related, patients by maximum grade (Total (N=19), grade 1): 1
- Anorexia, treatment-related, patients by maximum grade (Total (N=19), grade 2): 1
- Diarrhea, treatment-related, patients by maximum grade (Total (N=19), grade 2): 1
- Dysgeusia, treatment-related, patients by maximum grade (Total (N=19), grade 2): 1
- Fatigue, treatment-related, patients by maximum grade (Total (N=19), grade 2): 4
- Nausea, treatment-related, patients by maximum grade (Total (N=19), grade 2): 4
- Vomiting, treatment-related, patients by maximum grade (Total (N=19), grade 2): 2
- Weight decrease, treatment-related, patients by maximum grade (Total (N=19), grade 2): 1
- Fatigue, treatment-related, patients by maximum grade (Total (N=19), grade 3): 1
- Nausea, treatment-related, patients by maximum grade (Total (N=19), grade 3): 1
- Vomiting, treatment-related, patients by maximum grade (Total (N=19), grade 3): 1
- Grade 4 treatment-related adverse events (all dose levels): No grade 4 treatment-related adverse event
- Treatment-related deaths (all dose levels): No treatment-related deaths
- Anemia regardless of causality, patients (all grades, N=19): 89%
- GGT elevation regardless of causality, patients (all grades, N=19): 80%
- Hypermagnesemia, patients (all grades, N=19): 26%
- Hypokalemia, patients (all grades, N=19): 58%
